Source: ChEMBL document CHEMBL1811868, “Structure-activity relationship of 2-hydroxy-2-aryl-2,3-dihydro-imidazo[1,2-a]pyrimidinium salts and 2N-substituted 4(5)-aryl-2-amino-1H-imidazoles as inhibitors of biofilm formation by Salmonella Typhimurium and Pseudomonas aeruginosa” (Bioorg Med Chem, 2011)
Calls of active or inactive are those of the source. Unless noted, no cut-off for these calls is given here.

Tests used:
Salmonella typhimurium [1] = assay: Antimicrobial activity against Salmonella Typhimurium ATCC 14028 assessed as inhibition of planktonic cell growth at 20 uM after 24 hrs by […]; type: functional, organism-based; settings: Salmonella enterica subsp. enterica serovar Typhimurium
Outline: (§1)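 Planktonic growth was followed by Bioscreen growth curves, not by crystal violet. Overnight cultures were diluted 1:200 in TSB 1/20 and received compound serially diluted in DMSO or EtOH, in triplicate, with solvent controls. Plates were shaken at 25 °C for at least 24 h, reading A600 every 15 min.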

Pseudomonas aeruginosa [2] = assay: Antimicrobial activity against Pseudomonas aeruginosa PA14 assessed as inhibition of biofilm formation after 24 hrs by spectrophotometry; type: functional, organism-based; settings: PA14, 24 h
Outline: (§2)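 Static peg-lid biofilm prevention assay. Twofold serial dilutions in TSB diluted 1/20, 2–3 repeats per compound. Overnight S. Typhimurium ATCC14028 (LB-grown) or P. aeruginosa PA14 (TSB-grown) cultures were diluted 1:100, giving ~10^6 cells/well, then incubated 24 h at 25 °C without shaking. Pegs were PBS-washed, stained 30 min with 0.1% crystal violet, extracted with 30% acetic acid and read at OD570. IC50 was fitted from the concentration gradient.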

Salmonella typhimurium [3] = assay: Antimicrobial activity against Salmonella Typhimurium ATCC 14028 assessed as inhibition of planktonic cell growth at IC50 after 24 hrs by […]; type: functional, organism-based; settings: Salmonella enterica subsp. enterica serovar Typhimurium; outline: as §1
Salmonella typhimurium [4] = assay: Antimicrobial activity against Salmonella Typhimurium ATCC 14028 assessed as inhibition of planktonic cell growth at 40 uM after 24 hrs by […]; type: functional, organism-based; settings: Salmonella enterica subsp. enterica serovar Typhimurium; outline: as §1
Pseudomonas aeruginosa [5] = assay: Antimicrobial activity against Pseudomonas aeruginosa PA14 assessed as inhibition of planktonic cell growth at IC50 after 24 hrs by […]; type: functional, organism-based; outline: as §1
Salmonella typhimurium [6] = assay: Antimicrobial activity against Salmonella Typhimurium ATCC 14028 assessed as inhibition of biofilm formation after 24 hrs by spectrophotometry; type: functional, organism-based, Salmonella enterica subsp. enterica serovar Typhimurium; settings: Salmonella enterica, ATCC 14028, 24 h; outline: as §2
Pseudomonas aeruginosa [7] = assay: Antimicrobial activity against Pseudomonas aeruginosa PA14 assessed as inhibition of planktonic cell growth at 20 uM after 24 hrs by […]; type: functional, organism-based; outline: as §1
Pseudomonas aeruginosa [8] = assay: Antimicrobial activity against Pseudomonas aeruginosa PA14 assessed as inhibition of planktonic cell growth at 40 uM after 24 hrs by […]; type: functional, organism-based; outline: as §1
Pseudomonas aeruginosa [9] = assay: Antimicrobial activity against Pseudomonas aeruginosa PA14 assessed as inhibition of planktonic cell growth at 100 uM after 24 hrs by […]; type: functional, organism-based; outline: as §1
Pseudomonas aeruginosa [10] = assay: Antimicrobial activity against Pseudomonas aeruginosa PA14 assessed as inhibition of biofilm formation at 25 to 50 uM after 24 hrs by spectrophotometry; type: functional; outline: as §2
Salmonella typhimurium [11] = assay: Antimicrobial activity against Salmonella Typhimurium ATCC 14028 assessed as inhibition of planktonic cell growth at 80 uM after 24 hrs by […]; type: functional, organism-based; settings: Salmonella enterica subsp. enterica serovar Typhimurium; outline: as §1
Pseudomonas aeruginosa [12] = assay: Antimicrobial activity against Pseudomonas aeruginosa PA14 assessed as inhibition of planktonic cell growth at 80 uM after 24 hrs by […]; type: functional, organism-based; outline: as §1
Salmonella typhimurium [13] = assay: Antimicrobial activity against Salmonella Typhimurium ATCC 14028 assessed as inhibition of planktonic cell growth at 150 uM after 24 hrs by […]; type: functional, organism-based; settings: Salmonella enterica subsp. enterica serovar Typhimurium; outline: as §1
Pseudomonas aeruginosa [14] = assay: Antimicrobial activity against Pseudomonas aeruginosa PA14 assessed as inhibition of planktonic cell growth at 5 uM after 24 hrs by […]; type: functional, organism-based; outline: as §1
Salmonella typhimurium [15] = assay: Antimicrobial activity against Salmonella Typhimurium ATCC 14028 assessed as inhibition of planktonic cell growth at 200 uM after 24 hrs by […]; type: functional, organism-based; settings: Salmonella enterica subsp. enterica serovar Typhimurium; outline: as §1
Pseudomonas aeruginosa [16] = assay: Antimicrobial activity against Pseudomonas aeruginosa PA14 assessed as inhibition of planktonic cell growth at 10 uM after 24 hrs by […]; type: functional, organism-based; outline: as §1

CCCCCNc1ncc(-c2ccc(Br)cc2)[nH]1
growth inhibition (GI) (Salmonella typhimurium [1]): Active
IC50 (Pseudomonas aeruginosa [2]): 10.2 µM
growth inhibition (GI) (Salmonella typhimurium [3]): inactive
growth inhibition (GI) (Salmonella typhimurium [4]): Active
growth inhibition (GI) (Pseudomonas aeruginosa [5]): inactive
IC50 (Salmonella typhimurium [6]): 3.1 µM
growth inhibition (GI) (Pseudomonas aeruginosa [7]): inactive

Nc1ncc(-c2ccc([N+](=O)[O-])cc2)[nH]1
growth inhibition (GI) (Pseudomonas aeruginosa [8]): inactive
growth inhibition (GI) (Pseudomonas aeruginosa [9]): Active
growth inhibition (GI) (Salmonella typhimurium [3]): inactive
growth inhibition (GI) (Salmonella typhimurium [4]): Active
growth inhibition (GI) (Pseudomonas aeruginosa [5]): inactive

CCCCCCCCCCCN1c2nccc[n+]2C[C@@]1(O)c1ccccc1.[Br-]
IC50 (Pseudomonas aeruginosa [2]): > 800 µM
growth inhibition (GI) (Pseudomonas aeruginosa [10]): > 25%
growth inhibition (GI) (Salmonella typhimurium [3]): Active
growth inhibition (GI) (Salmonella typhimurium [4]): Active
IC50 (Salmonella typhimurium [6]): 24.6 µM

CCCCCCCCNc1ncc(-c2ccc(S(C)(=O)=O)cc2)[nH]1
IC50 (Pseudomonas aeruginosa [2]): 3.1 µM
growth inhibition (GI) (Salmonella typhimurium [11]): inactive
growth inhibition (GI) (Salmonella typhimurium [3]): inactive
growth inhibition (GI) (Pseudomonas aeruginosa [5]): inactive
IC50 (Salmonella typhimurium [6]): 41.8 µM
growth inhibition (GI) (Pseudomonas aeruginosa [7]): inactive

Nc1ncc(-c2ccccc2)[nH]1
growth inhibition (GI) (Pseudomonas aeruginosa [12]): inactive
growth inhibition (GI) (Salmonella typhimurium [3]): inactive
growth inhibition (GI) (Salmonella typhimurium [13]): inactive
growth inhibition (GI) (Pseudomonas aeruginosa [5]): inactive

CC(C)CNc1ncc(-c2ccc(Cl)cc2)[nH]1
growth inhibition (GI) (Salmonella typhimurium [1]): inactive
IC50 (Pseudomonas aeruginosa [2]): 0.9 µM
growth inhibition (GI) (Salmonella typhimurium [3]): inactive
growth inhibition (GI) (Salmonella typhimurium [4]): Active
growth inhibition (GI) (Pseudomonas aeruginosa [5]): inactive
IC50 (Salmonella typhimurium [6]): 2 µM
growth inhibition (GI) (Pseudomonas aeruginosa [14]): inactive

Brc1ccc(-c2cnc(NC3CCCC3)[nH]2)cc1
growth inhibition (GI) (Salmonella typhimurium [1]): inactive
IC50 (Pseudomonas aeruginosa [2]): 7.2 µM
growth inhibition (GI) (Salmonella typhimurium [3]): inactive
growth inhibition (GI) (Pseudomonas aeruginosa [5]): inactive
IC50 (Salmonella typhimurium [6]): 12.1 µM
growth inhibition (GI) (Pseudomonas aeruginosa [7]): inactive

CCCCNc1ncc(-c2ccc(Br)cc2)[nH]1
growth inhibition (GI) (Salmonella typhimurium [1]): inactive
IC50 (Pseudomonas aeruginosa [2]): 9.8 µM
growth inhibition (GI) (Salmonella typhimurium [3]): inactive
growth inhibition (GI) (Pseudomonas aeruginosa [5]): inactive
IC50 (Salmonella typhimurium [6]): 7.1 µM
growth inhibition (GI) (Pseudomonas aeruginosa [7]): inactive

CSc1ccc(-c2cnc(NC3CCCCC3)[nH]2)cc1
IC50 (Pseudomonas aeruginosa [2]): 15.8 µM
growth inhibition (GI) (Pseudomonas aeruginosa [5]): inactive
IC50 (Salmonella typhimurium [6]): 191 µM
growth inhibition (GI) (Pseudomonas aeruginosa [7]): inactive

CCCCCCCCCCCN1c2nccc[n+]2C[C@@]1(O)c1ccc(Cl)cc1.[Br-]
IC50 (Pseudomonas aeruginosa [2]): > 800 µM
growth inhibition (GI) (Pseudomonas aeruginosa [10]): > 25%
IC50 (Salmonella typhimurium [6]): 61.9 µM

CCCCCCCCCCCCCCN1c2nccc[n+]2C[C@@]1(O)c1ccccc1.[Br-]
IC50 (Pseudomonas aeruginosa [2]): > 800 µM
growth inhibition (GI) (Pseudomonas aeruginosa [10]): > 25%
IC50 (Salmonella typhimurium [6]): 180 µM

Nc1ncc(-c2ccc(F)cc2)[nH]1
growth inhibition (GI) (Salmonella typhimurium [15]): inactive
growth inhibition (GI) (Pseudomonas aeruginosa [8]): inactive
growth inhibition (GI) (Salmonella typhimurium [3]): inactive
growth inhibition (GI) (Pseudomonas aeruginosa [5]): inactive

CCCCCCCCCCCCCN1c2nccc[n+]2C[C@@]1(O)c1ccccc1.[Br-]
IC50 (Pseudomonas aeruginosa [2]): > 800 µM
growth inhibition (GI) (Pseudomonas aeruginosa [10]): > 25%
IC50 (Salmonella typhimurium [6]): 81.6 µM

Nc1ncc(-c2ccc(Br)cc2)[nH]1
growth inhibition (GI) (Pseudomonas aeruginosa [8]): Active
growth inhibition (GI) (Pseudomonas aeruginosa [16]): inactive
growth inhibition (GI) (Pseudomonas aeruginosa [5]): inactive

CCCCCCCCCCCCN1c2nccc[n+]2C[C@@]1(O)c1ccccc1.[Br-]
IC50 (Pseudomonas aeruginosa [2]): > 800 µM
growth inhibition (GI) (Pseudomonas aeruginosa [10]): > 25%
growth inhibition (GI) (Salmonella typhimurium [3]): Active
growth inhibition (GI) (Salmonella typhimurium [4]): Active
IC50 (Salmonella typhimurium [6]): 27.5 µM
